This note sets out measurements from ChEMBL document CHEMBL1137824, “Centrally acting and metabolically stable thyrotropin-releasing hormone analogues by replacement of histidine with substituted pyridinium” (J Med Chem, 2004).

Bounds are passed on as bounds.

Data set [1] can be described thus: Capacity factor of compound was determined by immobilized artificial membrane chromatography. It is filed as ADME. Summed up:
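Immobilized artificial membrane HPLC, isocratic 10 mM ammonium acetate pH 5.4 at 1.0 mL/min, detection by ESI-MS (pyridinium salts) or APCI-MS (dihydropyridine prodrugs). k'IAM = (tR compound − tR citric acid)/tR citric acid, citric acid serving as void marker.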

Data set [2] is described as follows: Partition coefficient (logP). Format: physicochemical. The conditions noted are these: octanol/water.
Data set [3] deals with Mus musculus. Briefly: Sleeping time of mice was determined after intravenous administration of compound at 15 umol/kg of Body Weight. It is filed as functional. Summed up:
(§1)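 Swiss Webster mice (30 ± 2 g), 8–16 per group; 15 µmol/kg compound iv via tail vein in degassed saline, vehicle controls 1.5 mL/kg. Sodium pentobarbital 60 mg/kg ip after 10 min; sleeping time timed from loss to regain of righting reflex.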

In data set [4] the test system is Mus musculus. Briefly: Sleeping time of mice was determined after intravenous administration of compound at 15 umol/kg of body weight. It is filed as functional. Summed up: as §1
In data set [5] the test system is Mus musculus. The experiment in a line: Sleeping time decrease in mice was determined after intravenous administration of compound at 1 umol/kg of body weight. Format: functional.
The test system of data set [6] is Mus musculus. Briefly: Sleeping time decrease in mice was determined after intravenous administration of compound at 5 umol/kg of body weight. Format: functional. Summed up: (§2)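 Swiss Webster mice (30 ± 2 g), 8–16 per group, given compound iv via tail vein in degassed saline; controls received saline 1.5 mL/kg. Sodium pentobarbital 60 mg/kg ip 10 min later; sleeping time from loss to regain of righting reflex; decrease versus saline control, mean ± SEM.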

Data set [7] has as its system Mus musculus. The experiment in a line: Sleeping time decrease in mice was determined after intravenous administration of compound at 15 umol/kg of body weight. It is filed as functional. Summed up: as §2
Data set [8] has as its system Mus musculus. Briefly: Sleeping time decrease in mice was determined after intravenous administration of compound at 50 umol/kg of body weight. It is filed as functional. Summed up:
as §2

The test system of data set [9] is Mus musculus. Briefly: Sleeping time decrease in mice was determined after intravenous administration of compound at 0.5 umol/kg of body weight. It is filed as functional. Summed up:
as §2

In data set [10] the target is T1, Thyrotropin-releasing hormone receptor (Rattus norvegicus, UniProt Q01717).
T1 sequence (Q01717 whole entry): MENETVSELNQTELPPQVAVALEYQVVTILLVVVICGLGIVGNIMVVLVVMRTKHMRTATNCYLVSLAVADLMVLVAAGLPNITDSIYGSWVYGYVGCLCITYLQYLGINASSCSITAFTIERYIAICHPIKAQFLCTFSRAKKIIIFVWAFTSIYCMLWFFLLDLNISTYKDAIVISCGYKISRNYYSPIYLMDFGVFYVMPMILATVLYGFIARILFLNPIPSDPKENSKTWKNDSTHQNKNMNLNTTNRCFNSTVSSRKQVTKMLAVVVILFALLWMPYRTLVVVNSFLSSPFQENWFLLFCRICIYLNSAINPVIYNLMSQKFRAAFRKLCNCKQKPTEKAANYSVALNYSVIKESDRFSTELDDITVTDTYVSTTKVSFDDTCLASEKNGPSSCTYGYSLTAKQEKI
Briefly: Inhibition of [3H][3-Me-His2]-TRH binding to thyrotropin releasing hormone receptor of rat forebrain. Summed up: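 Rat forebrain membrane suspension in 20 mM phosphate pH 7.4, incubated 180 min at 4 °C with 2 nM [3H][3-Me-His2]TRH and varying test concentrations. Nonspecific binding defined with 10 µM TRH; Ki reported.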

Data set [11] has as its system Rattus norvegicus. Briefly: Maximal changes in rat hippocampal acetylcholine concentration after administration of compound through a microdialysis probe. It is filed as functional, Hippocampus. Summed up: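 Male Sprague–Dawley rats (250–300 g), guide cannula in ventral hippocampus, probe (4 mm polycarbonate) inserted after 7 days. Perfused with artificial CSF plus 2 µM neostigmine at 2 µL/min; baseline is mean of three 20-min fractions. Compound perfused at 1 nmol/µL through probe; maximal ACh change expressed as % of baseline.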

Data set [12] can be described thus: Half-life of compound in rat brain homogenate was determined. Format: ADME, tissue-based. Summed up:
(§3)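 About 100 nmol compound per 1 mL rat plasma or 20% rat brain homogenate (0.1 M phosphate, pH 7.4), shaken at 37 °C. Aliquots taken at 2–90 min and quenched in ice-cold 5% acetic acid/acetonitrile, then centrifuged. Loss of compound followed by HPLC against standards in heat-denatured matrix; t1/2 from the decline.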

Data set [13] can be described thus: Half-life of compound in rat plasma was determined. Format: ADME, cell-free. Summed up: as §3

Turning to `NC(=O)C1=CN(CCC[C@H](NC(=O)[C@@H]2CCC(=O)N2)C(=O)N2CCC[C@H]2C(N)=O)C=CC1`, the “K''IAM” value in data set [1] was 1.47. For the same compound, the logP in data set [2] was -2.39. Further, the Sleeping time in data set [3] was determined as 58.1 min.

With `NC(=O)C1=CN(CCCCC(NC(=O)[C@@H]2CCC(=O)N2)C(=O)N2CCC[C@H]2C(N)=O)C=CC1` (stereo partly specified), in data set [1], the “K''IAM” value is listed as 2.3. The logP in [2] is -1.94. The compound further came in with a Sleeping time in [3] of 48.8 min.

For the compound `NC(=O)C1=CN(C[C@H](NC(=O)[C@@H]2CCC(=O)N2)C(=O)N2CCC[C@H]2C(N)=O)C=CC1`, the “K''IAM” value in data set [1] came out at 0.55. For the same compound, the lipophilicity (logP) in [2] is -3.29. In addition, the Sleeping time in [4] came to 19.4 min; in data set [5], 5.4 min; in [6], 14.1 min; in data set [7], 23.2 min; in [8], 24.2 min; in [9], 2.8 min.

Consider `NC(=O)C1=CN(CCC(NC(=O)[C@@H]2CCC(=O)N2)C(=O)N2CCC[C@H]2C(N)=O)C=CC1` (stereo partly specified), for which the “K''IAM” value in data set [1] is given as 0.8. In addition, the logP in data set [2] is -2.84. This compound also displayed a Sleeping time in [3] of 44.7 min.

For the compound `NC(=O)c1ccc[n+](CCC[C@H](NC(=O)[C@@H]2CCC(=O)N2)C(=O)N2CCC[C@H]2C(N)=O)c1`, the “K''IAM” value in data set [1] amounted to 0.49. The Ki in [10] was over 10 µM. This compound also came in with a Maximal change in data set [11] of 145%. Besides, the logP in data set [2] was -1.74.

`NC(=O)c1ccc[n+](C[C@H](NC(=O)[C@@H]2CCC(=O)N2)C(=O)N2CCC[C@H]2C(N)=O)c1.O=C([O-])C(F)(F)F`: in [1], the “K''IAM” value was 0.3. Besides, in [10], the Ki was over 10 µM. Moreover, the Maximal change in data set [11] worked out at 279%. The same compound came in with a logP in data set [2] of -2.64. The compound further registered a Sleeping time in data set [3] of 75.9 min.

For `NC(=O)c1ccc[n+](CCCC[C@H](NC(=O)[C@@H]2CCC(=O)N2)C(=O)N2CCC[C@H]2C(N)=O)c1`, in [1], the “K''IAM” value is 0.6. The compound further yielded a Ki in data set [10] of over 10 µM. Besides, the Maximal change in data set [11] was 242%. Also, the logP in data set [2] is -1.29.

As for `NC(=O)c1ccc[n+](CC[C@H](NC(=O)[C@@H]2CCC(=O)N2)C(=O)N2CCC[C@H]2C(N)=O)c1`, the “K''IAM” value in [1] stood at 0.42. In data set [10], the Ki was over 10 µM. The compound also showed a Maximal change in data set [11] of 216%. The logP in data set [2] was -2.18.

Regarding `NC(=O)[C@@H]1CCCN1C(=O)[C@H](Cc1cnc[nH]1)NC(=O)[C@@H]1CCC(=O)N1` [PROTIRELIN], the half-life in [12] stood at 16 min; in data set [13], 11 min. In addition, the “K''IAM” value in [1] is given as 0.51. Besides, the Ki in data set [10] was 0.0423 µM. Besides, the Maximal change in data set [11] came to 394%. This compound returned a logP in data set [2] of -1.74. The compound also came in with a Sleeping time in data set [3] of 26 min.

In general, logP refers to the decadic logarithm of the partition coefficient of the neutral form, usually between octanol and water. For orientation: Ki means a dissociation constant, usually derived from enzyme kinetics or from competition with a known ligand. Higher therefore signals lower affinity. As usually defined, the half-life is the time needed for the level to fall by half in the phase considered.
